Laboratory results as given in ChEMBL document CHEMBL3774382, “Design and synthesis of small molecule-sulfotyrosine mimetics that inhibit HIV-1 entry” (Bioorg Med Chem, 2016).
pIC50: −log10 of the molar value.

Test system: Human immunodeficiency virus 1
Assay: Antiviral activity against HIV1 dual CXCR4/CCR5-tropic strain 89.6 infected in human 293T cells after 48 hrs by neutralization assay
Format: functional, organism-based
Settings: Human immunodeficiency virus 1, 89.6, HEK-293T; call rule not given here
In short: (§1)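 Env-pseudotyped virus made by transfecting 293T cells with SG3denv plus an HIV-1 env plasmid. Medium changed at 24 h, supernatant harvested at 48 h, 0.45 μm filtered, stored at −80 °C. Two-fold serial inhibitor dilutions mixed with virus, then TZM-bl cells added. Incubated at 37 °C, 5% CO₂, fresh medium at 24 h. Luciferase read after lysis at 48 h post-infection. Single round. Tested up to 400 μM.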

| SMILES | pIC50 |
| --- | --- |
| CN(C)c1ccc(-c2csc(N3N=C(c4ccccc4)/C(=N/Nc4ccc5c(S(=O)(=O)O)cc(S(=O)(=O)O)cc5c4)C3=O)n2)cc1 | 5.42 |
| COCC1=NN(c2nc(-c3ccc(OC)cc3)cs2)C(=O)/C1=N\Nc1ccc2c(S(=O)(=O)O)cc(S(=O)(=O)O)cc2c1 | 4.65 |
| COc1ccc(-c2csc(N3N=C(C)/C(=N/Nc4ccc5c(S(=O)(=O)O)cc(S(=O)(=O)O)cc5c4)C3=O)n2)cc1 | 5.04 |
| O=C1/C(=N\Nc2ccc3c(S(=O)(=O)O)cc(S(=O)(=O)O)cc3c2)C(c2ccccc2)=NN1c1nc(-c2nccs2)cs1 | 5.17 |
| CC1=NN(c2nc(C(F)(F)F)cs2)C(=O)/C1=N\Nc1ccc2c(S(=O)(=O)O)cc(S(=O)(=O)O)cc2c1 | 4.10 |
| O=C1/C(=N\Nc2ccc3c(S(=O)(=O)O)cc(S(=O)(=O)O)cc3c2)C(c2ccccc2)=NN1c1nc(-c2ccc3c(c2)OCCO3)cs1 | 5.05 |
| O=C1/C(=N\Nc2ccc3c(S(=O)(=O)O)cc(S(=O)(=O)O)cc3c2)C(c2ccccc2)=NN1c1nc(C(F)(F)F)cs1 | 5.62 |

Test system: Human immunodeficiency virus 1
Assay: Antiviral activity against HIV1 CCR5-tropic strain YU2 infected in human 293T cells after 48 hrs by neutralization assay
Format: functional, cell-based
Settings: Human immunodeficiency virus 1, isolate YU2, HEK-293T
In short: as §1

| SMILES | pIC50 |
| --- | --- |
| CN(C)c1ccc(-c2csc(N3N=C(c4ccccc4)/C(=N/Nc4ccc5c(S(=O)(=O)O)cc(S(=O)(=O)O)cc5c4)C3=O)n2)cc1 | 4.62 |
| COCC1=NN(c2nc(-c3ccc(OC)cc3)cs2)C(=O)/C1=N\Nc1ccc2c(S(=O)(=O)O)cc(S(=O)(=O)O)cc2c1 | 4.13 |
| COc1ccc(-c2csc(N3N=C(C)/C(=N/Nc4ccc5c(S(=O)(=O)O)cc(S(=O)(=O)O)cc5c4)C3=O)n2)cc1 | 4.27 |
| O=C1/C(=N\Nc2ccc3c(S(=O)(=O)O)cc(S(=O)(=O)O)cc3c2)C(c2ccccc2)=NN1c1nc(-c2nccs2)cs1 | 4.51 |
| O=C1/C(=N\Nc2ccc3c(S(=O)(=O)O)cc(S(=O)(=O)O)cc3c2)C(c2ccccc2)=NN1c1nc(-c2ccc3c(c2)OCCO3)cs1 | 4.65 |
| O=C1/C(=N\Nc2ccc3c(S(=O)(=O)O)cc(S(=O)(=O)O)cc3c2)C(c2ccccc2)=NN1c1nc(C(F)(F)F)cs1 | 4.55 |

Test system: Human immunodeficiency virus 1
Assay: Antiviral activity against HIV1 CCR5-tropic strain YU2 infected in human 293T cells at 400 uM after 48 hrs by neutralization assay
Format: functional, cell-based, isolate YU2
Settings: not given
In short: as §1

| SMILES | IC50 |
| --- | --- |
| CC1=NN(c2nc(C(F)(F)F)cs2)C(=O)/C1=N\Nc1ccc2c(S(=O)(=O)O)cc(S(=O)(=O)O)cc2c1 | Not Active |

Test system: Human immunodeficiency virus 1
Assay: Antiviral activity against HIV1 JRCSF infected in human 293T cells after 48 hrs by neutralization assay
Format: functional, cell-based
Settings: Human immunodeficiency virus 1, JRCSF ISOLATE, HEK-293T
In short: as §1

| SMILES | pIC50 |
| --- | --- |
| CN(C)c1ccc(-c2csc(N3N=C(c4ccccc4)/C(=N/Nc4ccc5c(S(=O)(=O)O)cc(S(=O)(=O)O)cc5c4)C3=O)n2)cc1 | 5.10 |
| COCC1=NN(c2nc(-c3ccc(OC)cc3)cs2)C(=O)/C1=N\Nc1ccc2c(S(=O)(=O)O)cc(S(=O)(=O)O)cc2c1 | 4.44 |
| COc1ccc(-c2csc(N3N=C(C)/C(=N/Nc4ccc5c(S(=O)(=O)O)cc(S(=O)(=O)O)cc5c4)C3=O)n2)cc1 | 4.66 |
| O=C1/C(=N\Nc2ccc3c(S(=O)(=O)O)cc(S(=O)(=O)O)cc3c2)C(c2ccccc2)=NN1c1nc(-c2nccs2)cs1 | 4.71 |
| CC1=NN(c2nc(C(F)(F)F)cs2)C(=O)/C1=N\Nc1ccc2c(S(=O)(=O)O)cc(S(=O)(=O)O)cc2c1 | 4.08 |
| O=C1/C(=N\Nc2ccc3c(S(=O)(=O)O)cc(S(=O)(=O)O)cc3c2)C(c2ccccc2)=NN1c1nc(-c2ccc3c(c2)OCCO3)cs1 | 4.83 |
| O=C1/C(=N\Nc2ccc3c(S(=O)(=O)O)cc(S(=O)(=O)O)cc3c2)C(c2ccccc2)=NN1c1nc(C(F)(F)F)cs1 | 5.24 |

Test system: Human immunodeficiency virus 1
Assay: Antiviral activity against HIV1 CXCR4-tropic strain HxB2 infected in human 293T cells after 48 hrs by neutralization assay
Format: functional, organism-based
Settings: Human immunodeficiency virus 1, HxB2, HEK-293T
In short: as §1

| SMILES | pIC50 |
| --- | --- |
| CN(C)c1ccc(-c2csc(N3N=C(c4ccccc4)/C(=N/Nc4ccc5c(S(=O)(=O)O)cc(S(=O)(=O)O)cc5c4)C3=O)n2)cc1 | 5.96 |
| COCC1=NN(c2nc(-c3ccc(OC)cc3)cs2)C(=O)/C1=N\Nc1ccc2c(S(=O)(=O)O)cc(S(=O)(=O)O)cc2c1 | 5.00 |
| COc1ccc(-c2csc(N3N=C(C)/C(=N/Nc4ccc5c(S(=O)(=O)O)cc(S(=O)(=O)O)cc5c4)C3=O)n2)cc1 | 5.09 |
| O=C1/C(=N\Nc2ccc3c(S(=O)(=O)O)cc(S(=O)(=O)O)cc3c2)C(c2ccccc2)=NN1c1nc(-c2nccs2)cs1 | 4.92 |
| O=C1/C(=N\Nc2ccc3c(S(=O)(=O)O)cc(S(=O)(=O)O)cc3c2)C(c2ccccc2)=NN1c1nc(-c2ccc3c(c2)OCCO3)cs1 | 5.28 |
| O=C1/C(=N\Nc2ccc3c(S(=O)(=O)O)cc(S(=O)(=O)O)cc3c2)C(c2ccccc2)=NN1c1nc(C(F)(F)F)cs1 | 5.17 |

Test system: Human immunodeficiency virus 1
Assay: Antiviral activity against HIV1 NL4-3 infected in human 293T cells after 48 hrs by neutralization assay
Format: functional, organism-based
Settings: Human immunodeficiency virus 1, NL4-3, HEK-293T
In short: as §1

| SMILES | pIC50 |
| --- | --- |
| CN(C)c1ccc(-c2csc(N3N=C(c4ccccc4)/C(=N/Nc4ccc5c(S(=O)(=O)O)cc(S(=O)(=O)O)cc5c4)C3=O)n2)cc1 | 5.54 |
| COCC1=NN(c2nc(-c3ccc(OC)cc3)cs2)C(=O)/C1=N\Nc1ccc2c(S(=O)(=O)O)cc(S(=O)(=O)O)cc2c1 | 4.81 |
| COc1ccc(-c2csc(N3N=C(C)/C(=N/Nc4ccc5c(S(=O)(=O)O)cc(S(=O)(=O)O)cc5c4)C3=O)n2)cc1 | 5.15 |
| O=C1/C(=N\Nc2ccc3c(S(=O)(=O)O)cc(S(=O)(=O)O)cc3c2)C(c2ccccc2)=NN1c1nc(-c2nccs2)cs1 | 4.99 |
| CC1=NN(c2nc(C(F)(F)F)cs2)C(=O)/C1=N\Nc1ccc2c(S(=O)(=O)O)cc(S(=O)(=O)O)cc2c1 | 4.10 |
| O=C1/C(=N\Nc2ccc3c(S(=O)(=O)O)cc(S(=O)(=O)O)cc3c2)C(c2ccccc2)=NN1c1nc(-c2ccc3c(c2)OCCO3)cs1 | 5.11 |
| O=C1/C(=N\Nc2ccc3c(S(=O)(=O)O)cc(S(=O)(=O)O)cc3c2)C(c2ccccc2)=NN1c1nc(C(F)(F)F)cs1 | 5.20 |

Test system: Human immunodeficiency virus 1
Assay: Antiviral activity against HIV1 CXCR4-tropic strain HxB2 infected in human 293T cells at 400 uM after 48 hrs by neutralization assay
Format: functional, organism-based
Settings: not given
In short: as §1

| SMILES | IC50 |
| --- | --- |
| CC1=NN(c2nc(C(F)(F)F)cs2)C(=O)/C1=N\Nc1ccc2c(S(=O)(=O)O)cc(S(=O)(=O)O)cc2c1 | Not Active |

Test system: 293T
Assay: Inhibition of envelope gp120 in CCR5-tropic HIV1 YU2 infected in human 293T cells assessed as dose reduction index ratio at 1: 10 at 1:10 inhibitor to CCR5 Nt sulfated peptide (2 to 18) by single round neutralization assay
Format: cell-based
Settings: Human immunodeficiency virus type 1 (isolate YU2)
In short: (§2)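 Single-round YU2 pseudovirus neutralization in TZM-bl cells with luciferase read-out. Virus treated with inhibitor alone, with sulfated CCR5 N-terminal peptide 2–18 alone, or with a constant-ratio mixture, two-fold serial dilutions starting near 30× the single-agent IC₅₀. The ratio approximates the ratio of single-agent IC₅₀s. Analysed by the Chou–Talalay method. DRI is IC₅₀ alone divided by IC₅₀ in combination. CI below 1, equal to 1 and above 1 mean synergy, additivity and antagonism.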

| SMILES | Ratio |
| --- | --- |
| CN(C)c1ccc(-c2csc(N3N=C(c4ccccc4)/C(=N/Nc4ccc5c(S(=O)(=O)O)cc(S(=O)(=O)O)cc5c4)C3=O)n2)cc1 | 1.2 |
| O=C1/C(=N\Nc2ccc3c(S(=O)(=O)O)cc(S(=O)(=O)O)cc3c2)C(c2ccccc2)=NN1c1nc(-c2ccc3c(c2)OCCO3)cs1 | 1.2 |

Test system: 293T
Assay: Inhibition of envelope gp120 in CCR5-tropic HIV1 YU2 infected in human 293T cells assessed as combination index at 1: 10 at 1:10 inhibitor to CCR5 Nt sulfated peptide (2 to 18) by single round neutralization assay
Format: cell-based
Settings: Human immunodeficiency virus type 1 (isolate YU2)
In short: as §2

| SMILES | CI |
| --- | --- |
| CN(C)c1ccc(-c2csc(N3N=C(c4ccccc4)/C(=N/Nc4ccc5c(S(=O)(=O)O)cc(S(=O)(=O)O)cc5c4)C3=O)n2)cc1 | 2.5 |
| O=C1/C(=N\Nc2ccc3c(S(=O)(=O)O)cc(S(=O)(=O)O)cc3c2)C(c2ccccc2)=NN1c1nc(-c2ccc3c(c2)OCCO3)cs1 | 1.9 |

Test system: not listed separately
Assay: Cytotoxicity against human TZM-bl cells
Format: cell-based
Settings: read-out: LC50 (the source's name)

| SMILES | CC50 [µM] |
| --- | --- |
| CN(C)c1ccc(-c2csc(N3N=C(c4ccccc4)/C(=N/Nc4ccc5c(S(=O)(=O)O)cc(S(=O)(=O)O)cc5c4)C3=O)n2)cc1 | 330 |
| O=C1/C(=N\Nc2ccc3c(S(=O)(=O)O)cc(S(=O)(=O)O)cc3c2)C(c2ccccc2)=NN1c1nc(-c2ccc3c(c2)OCCO3)cs1 | 70 |
| O=C1/C(=N\Nc2ccc3c(S(=O)(=O)O)cc(S(=O)(=O)O)cc3c2)C(c2ccccc2)=NN1c1nc(C(F)(F)F)cs1 | 370 |

Test system: not listed separately
Assay: Cytotoxicity against human TZM-bl cells at 500 uM
Format: cell-based
Settings: not given

| SMILES | Activity |
| --- | --- |
| COc1ccc(-c2csc(N3N=C(C)/C(=N/Nc4ccc5c(S(=O)(=O)O)cc(S(=O)(=O)O)cc5c4)C3=O)n2)cc1 | Non-toxic |

Test system: not listed separately
Assay: Therapeutic index, ratio of LC50 for human TZM-bl cells to IC50 for HIV1
Format: cell-based
Settings: read-out: TI

| SMILES | selectivity ratio |
| --- | --- |
| CN(C)c1ccc(-c2csc(N3N=C(c4ccccc4)/C(=N/Nc4ccc5c(S(=O)(=O)O)cc(S(=O)(=O)O)cc5c4)C3=O)n2)cc1 | 13 |
| COc1ccc(-c2csc(N3N=C(C)/C(=N/Nc4ccc5c(S(=O)(=O)O)cc(S(=O)(=O)O)cc5c4)C3=O)n2)cc1 | > 30 |
| O=C1/C(=N\Nc2ccc3c(S(=O)(=O)O)cc(S(=O)(=O)O)cc3c2)C(c2ccccc2)=NN1c1nc(-c2ccc3c(c2)OCCO3)cs1 | < 10 |
| O=C1/C(=N\Nc2ccc3c(S(=O)(=O)O)cc(S(=O)(=O)O)cc3c2)C(c2ccccc2)=NN1c1nc(C(F)(F)F)cs1 | 13 |

Test system: not listed separately
Assay: Cytotoxicity against human TZM-bl cells at 200 to 500 uM
Format: cell-based
Settings: not given

| SMILES | Activity |
| --- | --- |
| O=C1/C(=N\Nc2ccc3c(S(=O)(=O)O)cc(S(=O)(=O)O)cc3c2)C(c2ccccc2)=NN1c1nc(C(F)(F)F)cs1 | Toxic |
